# Laboratory results: ChEMBL document CHEMBL4351014, “Bis(het)aryl-1,2,3-triazole quinuclidines as α7 nicotinic acetylcholine receptor ligands: Synthesis, structure affinity relationships, agonism activity, [18F]-radiolabeling and PET study in rats” (Eur J Med Chem, 2019)
# What was measured:
# [1] = Drug uptake in rat brain hippocampus at 6.5 +/- 0.46 MBq, iv and measured after 1 hr by gamma counting analysis; format: ADME, organism-based; conditions: in vivo
# Outline: (§1)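 Male Wistar rats (250-300 g, n=6 per group) under isoflurane received 0.3 mL tracer i.v. via the penis vein; MLA groups got methyllycaconitine 1 mg/kg i.v. 15 min before. Decapitated at 1 h. Frontal cortex, hippocampus, hypothalamus, striatum and cerebellum weighed and gamma counted (48% efficiency). %ID/g calculated against standard dilutions of the injectate, mean ± SEM.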
# [2] = Drug uptake in rat brain cerebellum at 6.5 +/- 0.46 MBq, iv and measured after 1 hr by gamma counting analysis; format: ADME, organism-based; conditions: in vivo; outline: as §1
# [3] = Drug uptake in rat brain frontal cortex at 6.5 +/- 0.46 MBq, iv and measured after 1 hr by gamma counting analysis; format: ADME, organism-based; conditions: in vivo; outline: as §1
# [4] = Stability of the compound in 100% ethanol measured up to 4 hrs by HPLC analysis; format: physicochemical
# [5] = Drug uptake in rat brain at 37MBq, iv administrated and measured during 71 mins of acquisition by PET-CT analysis; format: ADME, organism-based; conditions: in vivo
# Outline: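 Rats given a 37 MBq i.v. bolus and scanned on a microPET-CT for 71 min. Images reconstructed by 2-D OSEM; summed frames from 49-71 min shown.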
# [6] = Ratio of drug uptake in rat brain frontal cortex to cerebellum at 6.5 +/- 0.46 MBq, iv and measured after 1 hr by gamma counting analysis; format: ADME, organism-based; conditions: in vivo
# [7] = Stability of the compound in rat plasma measured up to 4 hrs by HPLC analysis; format: ADME, organism-based; conditions: read-out: Stability
# Outline: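 100 μL radiotracer mixed with 1 mL rat plasma at 37 °C. Acetonitrile added, organic layer filtered and analysed by radio-HPLC on a C18 column at 30 min, 1, 2 and 4 h. Repeated twice with different radiotracer preparations.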
# [8] = Drug uptake in rat brain striatum at 6.5 +/- 0.46 MBq, iv pretreated with alpha7 nAChR antagonist methyllycaconitine for 15 mins followed by compound addition and measured after 1 hr by gamma counting analysis; format: organism-based; conditions: in vivo; outline: as §1
# [9] = Drug uptake in rat brain frontal cortex at 6.5 +/- 0.46 MBq, iv pretreated with alpha7 nAChR antagonist methyllycaconitine for 15 mins followed by compound addition and measured after 1 hr by gamma counting analysis; format: organism-based; conditions: in vivo; outline: as §1
# [10] = Stability of the compound in 0.9% sodium chloride/ethanol solution by HPLC analysis; format: physicochemical
# [11] = Drug uptake in rat brain hypothalamus at 6.5 +/- 0.46 MBq, iv and measured after 1 hr by gamma counting analysis; format: ADME, organism-based; conditions: in vivo; outline: as §1
# [12] = Drug uptake in rat brain hypothalamus at 6.5 +/- 0.46 MBq, iv pretreated with alpha7 nAChR antagonist methyllycaconitine for 15 mins followed by compound addition and measured after 1 hr by gamma counting analysis; format: organism-based; conditions: in vivo; outline: as §1
# [13] = Drug uptake in rat brain cerebellum at 6.5 +/- 0.46 MBq, iv pretreated with alpha7 nAChR antagonist methyllycaconitine for 15 mins followed by compound addition and measured after 1 hr by gamma counting analysis; format: organism-based; conditions: in vivo; outline: as §1
# [14] = Drug uptake in rat brain hippocampus at 6.5 +/- 0.46 MBq, iv pretreated with alpha7 nAChR antagonist methyllycaconitine for 15 mins followed by compound addition and measured after 1 hr by gamma counting analysis; format: organism-based; conditions: in vivo; outline: as §1
# [15] = Drug uptake in rat brain striatum […], iv and measured after 1 hr by gamma counting analysis; format: ADME, organism-based; conditions: in vivo; outline: as §1
# [16] = Drug uptake in rat brain hypothalamus at 7.3 +/- 0.44 MBq, iv and measured after 1 hr by gamma counting analysis; format: ADME, organism-based; conditions: in vivo; outline: as §1
# [17] = Ratio of drug uptake in rat brain frontal cortex to cerebellum at 7.3 +/- 0.44 MBq, iv and measured after 1 hr by gamma counting analysis; format: ADME, organism-based; conditions: in vivo
# [18] = Drug uptake in rat brain striatum at 7.3 +/- 0.44 MBq, iv pretreated with alpha7 nAChR antagonist methyllycaconitine for 15 mins followed by compound addition and measured after 1 hr by gamma counting analysis; format: organism-based; conditions: in vivo; outline: as §1
# [19] = Ratio of drug uptake in rat brain striatum to cerebellum at 7.3 +/- 0.44 MBq, iv and measured after 1 hr by gamma counting analysis; format: ADME, organism-based; conditions: in vivo
# [20] = Drug uptake in rat brain frontal cortex at 7.3 +/- 0.44 MBq, iv pretreated with alpha7 nAChR antagonist methyllycaconitine for 15 mins followed by compound addition and measured after 1 hr by gamma counting analysis; format: organism-based; conditions: in vivo; outline: as §1
# [21] = Drug uptake in rat brain striatum at 7.3 +/- 0.44 MBq, iv and measured after 1 hr by gamma counting analysis; format: ADME, organism-based; conditions: in vivo; outline: as §1
# [22] = Drug uptake in rat brain frontal cortex at 7.3 +/- 0.44 MBq, iv and measured after 1 hr by gamma counting analysis; format: ADME, organism-based; conditions: in vivo; outline: as §1
# [23] = Drug uptake in rat brain hippocampus at 7.3 +/- 0.44 MBq, iv and measured after 1 hr by gamma counting analysis; format: ADME, organism-based; conditions: in vivo; outline: as §1
# [24] = Ratio of drug uptake in rat brain hippocampus to cerebellum at 7.3 +/- 0.44 MBq, iv and measured after 1 hr by gamma counting analysis; format: ADME, organism-based; conditions: in vivo
# [25] = Drug uptake in rat brain hippocampus at 7.3 +/- 0.44 MBq, iv pretreated with alpha7 nAChR antagonist methyllycaconitine for 15 mins followed by compound addition and measured after 1 hr by gamma counting analysis; format: organism-based; conditions: in vivo; outline: as §1
# [26] = Drug uptake in rat brain cerebellum at 7.3 +/- 0.44 MBq, iv and measured after 1 hr by gamma counting analysis; format: ADME, organism-based; conditions: in vivo; outline: as §1
# [27] = Drug uptake in rat brain hypothalamus at 7.3 +/- 0.44 MBq, iv pretreated with alpha7 nAChR antagonist methyllycaconitine for 15 mins followed by compound addition and measured after 1 hr by gamma counting analysis; format: organism-based; conditions: in vivo; outline: as §1
# [28] = Drug uptake in rat brain cerebellum at 7.3 +/- 0.44 MBq, iv pretreated with alpha7 nAChR antagonist methyllycaconitine for 15 mins followed by compound addition and measured after 1 hr by gamma counting analysis; format: organism-based; conditions: in vivo; outline: as §1
compound,measurement,setting,value
[18F]Cc1ccc(-c2ccc(-c3cn([C@H]4CN5CCC4CC5)nn3)s2)cc1,Drug uptake,[1],0.43 % ID/g
same,Drug uptake,[2],0.44 % ID/g
same,Drug uptake,[3],0.56 % ID/g
same,Stability,[4],Stable
same,Drug uptake,[5],Active
same,Ratio,[6],1.29
same,remaining at 4 h,[7],> 95%
same,Drug uptake,[8],Active
same,Drug uptake,[9],Active
same,Stability,[10],Unstable
same,Drug uptake,[11],0.42 % ID/g
same,Drug uptake,[12],Active
same,Drug uptake,[13],Active
same,Drug uptake,[14],Active
same,Drug uptake,[15],0.44 % ID/g
[18F]c1ccc(-c2ccc(-c3cn([C@H]4CN5CCC4CC5)nn3)s2)cn1,Drug uptake,[16],0.59 % ID/g
same,Ratio,[17],1.47
same,Drug uptake,[5],Active
same,Drug uptake,[18],Active
same,Ratio,[19],1.31
same,Drug uptake,[20],Active
same,Drug uptake,[21],0.76 % ID/g
same,remaining at 4 h,[7],> 95%
same,Drug uptake,[22],0.85 % ID/g
same,Drug uptake,[23],0.78 % ID/g
same,Ratio,[24],1.34
same,Drug uptake,[25],Active
same,Drug uptake,[26],0.58 % ID/g
same,Drug uptake,[27],Active
same,Drug uptake,[28],Active
